In ChEMBL document CHEMBL2331323, “Design, synthesis and anticancer properties of 5-arylbenzoxepins as conformationally restricted isocombretastatin A-4 analogs” (Eur J Med Chem, 2013):
The source made the active and inactive calls. The rule behind the calls is not given here.

Assays:
HCT-116 [1] = assay: Growth inhibition of human HCT116 cells after 72 hrs by Victor microtiter plate fluorimeter analysis; format: functional
MDA-MB-231 [2] = assay: Growth inhibition of hormone-independent human MDA-MB-231 cells after 72 hrs by Victor microtiter plate fluorimeter analysis; format: functional; details: MDA-MB-231, 72 h
K562 [3] = assay: Growth inhibition of human K562 cells after 72 hrs by Victor microtiter plate fluorimeter analysis; format: functional; details: K562, 72 h
[4] = Inhibition of sheep brain tubulin polymerization assessed as decrease in rate of microtubule assembly by fluorimeter analysis; design: species or system Ovis aries
Method in brief: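 Sheep brain tubulin purified by two assembly–disassembly cycles, at about 2-3 mg/mL in 0.1 M MES, 0.5 mM MgCl₂, 1 mM EGTA, 1 mM GTP, pH 6.6. Assembly followed by DAPI fluorescence at 37 °C. IC50 is the concentration halving the maximum assembly rate versus no compound. Measured the same day as the isoCA-4 reference.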

[5] = Growth inhibition of human H1299 cells after 72 hrs by Victor microtiter plate fluorimeter analysis; format: functional; details: NCI-H1299, 72 h
Ovis aries = organism: Ovis aries; assay: Ratio of compound IC50 to isoCA-4 IC50 for sheep brain tubulin polymerization by fluorimeter analysis
HCT-116 [6] = assay: Induction of apoptosis in human HCT116 cells assessed as increase in proteolytic activity of caspase 3/7 after 24 hrs by fluorimeter analysis; format: functional, cell-based
Method in brief: (§1)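 Apo-ONE homogeneous caspase-3/7 kit. Cells seeded at 5 × 10⁴ per well and grown 24 h. Medium then replaced with compound at 1, 5 and 10 nM, or 0.1% DMSO as negative control, for 24 h. Caspase substrate and Apo-ONE buffer mix added, incubated 1 h, fluorescence read at 527 nm.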

HCT-116 [7] = assay: Induction of cell cycle arrest in human HCT116 cells assessed as accumulation of cells in G2/M phase at 5 nM after 24 hrs by propidium iodide staining based flow cytometry; format: functional
Method in brief: (§2)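 Exponentially growing cells exposed to compound at 5 nM, or DMSO, for 24 h. Cell-cycle distribution determined by flow cytometry after standard propidium iodide staining.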

K562 [8] = assay: Induction of cell cycle arrest in human K562 cells assessed as accumulation of cells in G2/M phase at 5 nM after 24 hrs by propidium iodide staining based flow cytometry; format: functional; method in brief: as §2
NCI-H1299 [9] = assay: Induction of cell cycle arrest in human H1299 cells assessed as accumulation of cells in G2/M phase at 5 nM after 24 hrs by propidium iodide staining based flow cytometry; format: functional; method in brief: as §2
MDA-MB-231 [10] = assay: Induction of cell cycle arrest in human MDA-MB-231 cells assessed as accumulation of cells in G2/M phase at 5 nM after 24 hrs by propidium iodide staining based flow cytometry; format: functional; method in brief: as §2
NCI-H1299 [11] = assay: Induction of apoptosis in human H1299 cells assessed as increase in proteolytic activity of caspase 3/7 after 24 hrs by fluorimeter analysis; format: functional, cell-based; method in brief: as §1

| Structure (SMILES) | GI50 (MDA-MB-231 [2]) | GI50 (K562 [3]) | IC50 [4] | GI50 (HCT-116 [1]; HCT-116, 72 h) | GI50 [5] | Ratio IC50 (Ovis aries) | other results |
| --- | --- | --- | --- | --- | --- | --- | --- |
| COc1ccc2c(c1CCCCO)OCCCC2c1cc(OC)c(OC)c(OC)c1 (stereo not given) |  |  |  |  |  |  | GI50 (HCT-116 [1]): inactive |
| C=C(c1ccc(OC)c(O)c1)c1cc(OC)c(OC)c(OC)c1 | 0.004 µM | 0.005 µM | 1.5 µM | 0.003 µM | 0.003 µM |  |  |
| COc1ccc2c(c1O)OCCCC2c1cc(OC)c(OC)c(OC)c1 (stereo not given) | 0.015 µM | 0.05 µM | 3.3 µM | 0.02 µM | 0.007 µM | 2 |  |
| COc1ccc2c(c1)OCCC=C2c1cc(OC)c(OC)c(OC)c1 | 0.25 µM | 0.1 µM | 3.9 µM | 0.085 µM | 0.18 µM | 2 |  |
| COc1ccc2c(c1C#CCCO)OCCC=C2c1cc(OC)c(OC)c(OC)c1 |  |  |  | 0.25 µM |  |  |  |
| COc1ccc(/C=C\c2cc(OC)c(OC)c(OC)c2)cc1O [COMBRETASTATIN A4] |  |  |  | 0.002 µM |  |  |  |
| COc1ccc2c(c1N)OCCC=C2c1cc(OC)c(OC)c(OC)c1 | 0.008 µM | 0.04 µM | 3.6 µM | 0.022 µM | 0.03 µM | 2 |  |
| COc1cc(OC)cc(C2=CCCOc3c2ccc(OC)c3O)c1 | 0.028 µM | 0.03 µM | 3.2 µM | 0.025 µM | 0.032 µM | 2 |  |
| COc1ccc2c(c1Br)OCCC=C2c1cc(OC)c(OC)c(OC)c1 |  |  |  | 0.17 µM |  |  |  |
| COc1ccc2c(c1O)OCCC=C2c1cc(OC)c(OC)c(OC)c1 | 0.003 µM | 0.008 µM | 3.8 µM | 0.0015 µM | 0.0045 µM | 2 | Activity (HCT-116 [6]): Dose-dependent effect; Activity (HCT-116 [7]): Active; Activity (K562 [8]): Active; Activity (NCI-H1299 [9]): Active; Activity (MDA-MB-231 [10]): Active; Activity (NCI-H1299 [11]): Dose-dependent effect |
